Type in all cases: ADME, organism-based
Series [1] has as its system Homo sapiens. The series is described as follows: Cmax in critically ill patient with acute kidney injury at 5 mg/kg, iv administered as 1 hr infusion. Also noted: dose 5 mg/kg, route intravenous. The following applies: in vivo. Summed up:
(§1)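 Monte Carlo simulation in NONMEM from the final covariate population model. 1,000 simulated subjects per regimen, modelled on a person (70 kg, BMI 23.6 kg/m²). Weight-based doses were given at EDD-f start or 30 min, 1 h, 2 h or 4 h before a 10-h EDD-f session, every 24 h or every 48 h. Targets were Cmax and AUC0-24, assuming an MIC of 1 mg/liter.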

The test system of series [2] is Homo sapiens. The series is described as follows: Clearance in iv dosed critically ill patient with acute kidney injury during extended daily diafiltration. The following applies: in vivo. Put shortly: (§2)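 Patients were 14 critically ill adults with AKI on EDD-f, 28 doses in total. Gentamicin was given as a 30-min central venous infusion. Arterial plasma was sampled predose and at 15, 30, 60, 120, 180, 300, 480 and 600 min, plus samples between EDD-f sessions. Plasma levels were measured by Synchron LX assay (LOD 0.3 mg/liter). A two-compartment NONMEM model (FOCE with interaction) was fitted with EDD-f as a covariate.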

Series [3] deals with Homo sapiens. Description: Cmax in critically ill patient with acute kidney injury at 6 mg/kg, iv administered every 48 hrs. Also noted: dose 6 mg/kg, route intravenous. The following applies: in vivo. Summed up: as §1
The subject of series [4] is Homo sapiens. Description: AUC (0 to 24 hrs) in critically ill patient with acute kidney injury at 5 mg/kg, iv administered as 1 hr infusion. Also noted: dose 5 mg/kg, route intravenous. As to conditions: in vivo. Summed up: as §1
Series [5] has as its system Homo sapiens. Description: AUC (0 to 24 hrs) in critically ill patient with acute kidney injury at 6 mg/kg, iv administered every 48 hrs. Also noted: time < 24 hr, dose 6 mg/kg, route intravenous. As to conditions: in vivo. Put shortly: as §1
Series [6] concerns Homo sapiens. Description: AUC (0 to 24 hrs) in critically ill patient with acute kidney injury at 4 mg/kg, iv administered as 30 mins infusion. Also noted: time < 24 hr, dose 4 mg/kg, route intravenous. The following applies: in vivo. Summed up:
as §1

The test system of series [7] is Homo sapiens. Description: Clearance iv dosed in critically ill patient with acute kidney injury. As to conditions: in vivo. Put shortly:
as §2

Series [8] deals with Homo sapiens. Description: Cmax in critically ill patient with acute kidney injury at 4 mg/kg, iv administered as 30 mins infusion. As to conditions: in vivo, 0.5 h. Also noted: dose 4 mg/kg, route intravenous. Put shortly:
as §1

The subject of series [9] is Homo sapiens. The series is described as follows: AUC (0 to 24 hrs) in critically ill patient with acute kidney injury at 5 mg/kg, iv administered every 24 hrs. Also noted: time < 24 hr, dose 5 mg/kg, route intravenous. As to conditions: in vivo. Summed up: as §1
The test system of series [10] is Homo sapiens. The series is described as follows: Cmax in critically ill patient with acute kidney injury at 5 mg/kg, iv administered every 24 hrs. Also noted: dose 5 mg/kg, route intravenous. The following applies: in vivo. Put shortly: as §1
In series [11] the test system is Homo sapiens. Description: Half life in iv dosed critically ill patient with acute kidney injury. The following applies: in vivo. Put shortly: as §2
Series [12] has as its system Homo sapiens. The series is described as follows: Half life in iv dosed critically ill patient with acute kidney injury during extended daily diafiltration. As to conditions: in vivo. Put shortly:
as §2

On to GENTAMICIN, for which the Cmax in the series on Homo sapiens [1], with Homo sapiens [3], in the series on Homo sapiens [4] and in the series with Homo sapiens [10] was > 10000 ng/mL each time. The CL in the series with Homo sapiens [2] came out at 2.54 L/h; in the series on Homo sapiens [7], 0.23 L/h. The AUC (in general, concentration integrated over time) is 88700 ng·h/mL in the series with Homo sapiens [5], 70000 ng·h/mL in the series with Homo sapiens [6], 70000 ng·h/mL in the series with Homo sapiens [8] and 135700 ng·h/mL with Homo sapiens [9]. Besides, the t1/2 in the series on Homo sapiens [11] amounted to 153.4 h; in the series on Homo sapiens [12] it was 13.8 h.

(Values after ChEMBL document CHEMBL1649316, “Using population pharmacokinetics to determine gentamicin dosing during extended daily diafiltration in critically ill patients with acute kidney injury” (Antimicrob Agents Chemother, 2010).)
